# From PubChem BioAssay
# HTR2A ag – agonists of mouse serotonin 5-HT2A receptor (HTR2A); P35363; 360,000 compounds, 0.66% hits; activation, % at 7.6 µM; CHO-K1 mHTR2A beta-arrestin complementation, luminescence; percent of 30 µM serotonin response;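 active = activation above a run cutoff, the mean activation of all tested compounds plus 3 SD, cut at about 14% in these data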;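 note: 0% = plate median of compound wells and 100% = 30 µM serotonin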
# Target sequence (P35363 whole entry, looked up): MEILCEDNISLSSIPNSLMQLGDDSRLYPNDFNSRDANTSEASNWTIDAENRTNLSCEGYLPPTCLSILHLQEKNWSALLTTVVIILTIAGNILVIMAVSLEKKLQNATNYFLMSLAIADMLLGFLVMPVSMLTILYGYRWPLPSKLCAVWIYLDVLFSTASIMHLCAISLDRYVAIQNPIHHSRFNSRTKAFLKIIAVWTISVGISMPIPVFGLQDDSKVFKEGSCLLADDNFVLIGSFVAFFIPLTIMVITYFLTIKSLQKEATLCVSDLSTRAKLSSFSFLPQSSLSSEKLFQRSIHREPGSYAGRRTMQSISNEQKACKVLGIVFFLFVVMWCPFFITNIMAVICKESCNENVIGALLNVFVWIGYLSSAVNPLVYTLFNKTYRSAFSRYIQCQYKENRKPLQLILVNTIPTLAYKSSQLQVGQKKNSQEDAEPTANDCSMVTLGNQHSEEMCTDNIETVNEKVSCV
# CXCR6 inh – blocks human CXCR6 beta-arrestin recruitment; O00574; 360,000 compounds, 0.36% hits; inhibition, % at 20 µM; CHO-K1 PathHunter CXCR6 beta-arrestin, luminescence; in the data active = inhibition above about 34%, passing the limit was not always enough;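 note: antagonist mode with CXCL16 agonist at 10 nM final; 0% = 10 nM CXCL16 with DMSO and 100% = unstimulated wells without agonist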
# EBI2 antag – EBI2 (human) antagonism; P32249; EBI2 beta-arrestin recruitment, luminescence, 7a,25-OHC stimulated; inhibition, % at 5 µM; 360,000 compounds, 0.81% hits; AID 651636; in the data active = inhibition above about 38%;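 note: enzyme fragment complementation signal reports receptor beta-arrestin coupling in cells; 0% = agonist plus DMSO wells and 100% = wells without agonist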
# CCR6 antag – CCR6 (human) receptor antagonism. P51684. CHO-K1 CCR6 PathHunter beta-arrestin, luminescence, CCL20-stimulated. inhibition, % at 20 µM. 340,000 compounds, 0.49% hits. AID 493098;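 active = compounds whose inhibition of the agonist-driven luminescence signal at 20 µM reaches about 50%, limit read from the data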;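 note: cells stimulated with CCL20 at 14 nM final; plate controls were DMSO with CCL20 for no effect and DMSO without agonist for full effect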
# APJ ag – activates the human apelin receptor APJ; CHO-K1 APJ PathHunter beta-arrestin, luminescence; 0% DMSO wells, 100% apelin; activation, % at 20 µM; 330,000 compounds, 0.11% hits; AID 2520;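 active = activation more than six SD over the plate average, tested at 20 µM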;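 note: 0% = DMSO alone and 100% = apelin-13 at 10 nM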
#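 Assay system: CHO-K1 APJ beta-arrestin complementation cell line / Compound: single test compound dose, 20 µM final, 1% DMSO / Times: overnight seeding, 90 min compound at 25 °C, 1 h detection / Technique: beta-gal luminescence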
# APJ antag – APJ receptor antagonism | P35414 | CHO-K1 APJ beta-arrestin complementation, luminescence | inhibition, % at 20 µM | 330,000 compounds, 0.32% hits;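 active = inhibition above about 40% at 20 µM, limit read from the data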;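 note: cells challenged with 10 nM apelin-13 agonist together with compound; plate controls were apelin-13 plus DMSO wells for no effect and DMSO wells lacking apelin-13 for full effect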
# APJ antag conf – confirmation of human APJ apelin receptor antagonists; APJ beta-arrestin recruitment, luminescence, antagonist mode; AID 2766; shares compounds with APJ antag; 950 compounds, 66% hits; inhibition, % at 20 µM; in the data active = inhibition above about 50%
# * hit, by the source's call; . = not tested or not shown. The list is not random: actives were taken first. Their share in the collection is about 2.1%.
SMILES,HTR2A ag,CXCR6 inh,EBI2 antag,CCR6 antag,APJ ag,APJ antag,APJ antag conf
CCNC(=S)NNc1nnc(-c2ccccc2)c(-c2ccccc2)n1,0,3,4,32,-8,49*,90*
Cc1ccccc1C(=O)NC1CCN(CC(=O)Nc2ccc(N(C)C)cc2)CC1,0,0,13,5,1,-16,.
O=C(CNc1cccc(Cl)c1)c1ccc(Br)cc1,0,37,-2,62*,-12,69*,90*
CC(C)OCCCn1c(=N)c(S(=O)(=O)c2ccccc2)cc2c(=O)n3ccccc3nc21,-4,10,9,1,-4,43*,-14
O=C(CNC1CCCCCC1)c1cccs1,3,1,-2,33,-11,67*,48
CC(C)(C)N1C(=O)c2ccccc2NC(=O)C1C(=O)Nc1ccc(N2CCOCC2)cc1 (centres undefined),1,.,-5,.,.,.,.
COc1ccccc1Nc1nc(NCCO)nc(N2CCCC2)n1,3,0,-14,-3,3,-1,.
CCc1nnc(NC(=O)C2CC(=O)N(Cc3ccccc3)C2)s1 (centres undefined),4,3,-2,11,0,2,.
O=C(CNc1ccc(Br)cc1)c1ccccc1,0,45*,31,81*,-14,94*,104*
CCCCn1c(Nc2ccccc2)nc2ccccc21,0,-4,-9,2,0,13,.
O=C(N/N=C\c1ccc([N+](=O)[O-])o1)c1cncc(Br)c1,-4,-11,7,18,3,42*,22
O=[N+]([O-])c1ccc(Cl)cc1C=NNc1ccccn1,-1,-8,-7,9,.,.,.
CCN1CCN(c2cc(C)c3cc(NC(=O)Cc4ccccc4OC)ccc3n2)CC1,-5,-3,-4,-1,-9,48*,13
Cc1cccc(NC(=O)NC2CCCc3ccccc32)c1 (centres undefined),-4,-3,-3,-11,6,8,.
O=C(NNC(=S)Nc1ccc(Cl)cc1Cl)c1ccc(N2CCOCC2)c([N+](=O)[O-])c1,-2,25,9,27,-5,40*,62*
Cc1nc(-c2ccc(C(=O)Nc3cc(S(N)(=O)=O)ccc3C)cc2)cs1,1,2,-15,-11,-2,-21,.
COC(=O)c1cc(N=Nc2sc(N)nc2C)cc(C(=O)OC)c1,4,8,11,28,-4,45*,27
NC(=O)C1CCN(CC(O)COCc2ccccc2Cl)CC1 (centres undefined),-7,-3,2,21,1,-1,.
Cc1ccc(C(=O)N/C(=C\c2cccs2)C(=O)NCCCN2CCOCC2)cc1,-6,4,4,4,-1,20,.
NC(=O)c1ccccc1NCC(=O)c1ccc(F)cc1,-5,27,3,99*,-15,82*,140*
O=C(CSc1nc2c([nH]c3ccccc32)c(=O)n1-c1ccccc1)NCC1CCCO1 (centres undefined),-20,53*,33,73*,-21,64*,83*
CCN(CC)CCN(C(=O)c1ccc(C(=O)c2ccccc2)cc1)c1nc2ccc(OC)cc2s1,-10,12,-3,8,-7,51*,41
CCc1ccc(NC(=O)c2ccc(C3SCC(=O)N3CCc3ccccc3)cc2)cc1 (centres undefined),-4,-6,14,5,2,62*,-9
COc1cccc2cc(C(C)N(CCCN3CCOCC3)C(=S)Nc3cccc(C)c3)oc12 (centres undefined),-9,7,3,9,-3,77*,-6
C[C@H]1CN([C@@H](C)CO)S(=O)(=O)c2ccc(C#CC3CC3)cc2O[C@@H]1CN(C)S(C)(=O)=O,-6,5,-1,.,.,.,.
SMILES,HTR2A ag,CXCR6 inh,EBI2 antag,CCR6 antag,APJ ag,APJ antag,APJ antag conf
C=Cn1cc(CNC[C@H]2O[C@@H](n3cnc4c(=O)[nH]c(N)nc43)[C@H](O)[C@@H]2O)c(C)n1,6,-1,-6,.,.,.,.
O=C(Nc1nc(-c2ccccn2)cs1)c1cc(Cl)ccc1[N+](=O)[O-],-7,59*,40*,77*,-8,72*,97*
Nc1ccc(-c2c3ccc(=O)cc-3oc3cc(O)ccc23)cc1C(=O)O,0,32,4,42,-5,41*,42
COc1ccccc1CCC(=O)N1CCC(n2nccc2NC(=O)C2CCOC2)CC1 (centres undefined),-2,-1,-2,12,-3,-11,.
COc1ccc(C)cc1NC(=O)COC(=O)C1CC1,10,-2,-1,5,7,41*,13
CCCCn1c(NC(=O)c2ccc(Br)o2)c(S(=O)(=O)c2ccccc2)c2nc3ccccc3nc21,4,10,13,12,-10,55*,-11
CCOC(=O)c1c(C)[nH]c(C(=O)OC(C)C(=O)NC2(C#N)CCCCC2)c1C (centres undefined),-1,11,1,.,.,.,.
CN(CC(=O)Nc1ccccc1Cl)C(=O)COC(=O)c1ccc([N+](=O)[O-])s1,4,-4,-14,-13,2,-2,.
Cc1cccc(-n2ccnc2SCC(=O)O)c1C,1,-1,-7,-8,-1,10,.
CCSC(=Nc1ccccc1)N1CCOCC1,3,-5,-6,6,-2,5,.
COc1ccc(S(=O)(=O)Cc2ccc(C(=O)NCc3ccccc3OC)o2)cc1,-7,2,29,17,3,45*,4
COc1cccc(CN(C)C(=O)CC[C@H]2O[C@@H](n3ccc(=O)[nH]c3=O)[C@H](O)[C@@H]2O)c1,-2,-2,-8,.,.,.,.
CCN(C(=O)CN1C(=O)NC2(CCc3ccccc32)C1=O)C1CCS(=O)(=O)C1 (centres undefined),-8,-2,1,5,-3,0,.
CC(=O)Oc1ccc2nc(-c3ccco3)oc(=O)c2c1,4,2,4,7,-2,10,.
